The subject of data set [1] is MCF7. Kind of data set: Induction of apoptosis in human MCF7 cells assessed as early apoptotic cells at 1 uM after 24 hrs by Annexin-V FITC/propidium iodide staining based flow cytometry (reference value: 2.65%). Format: functional. A general note: Flow cytometry measures light scatter and fluorescence of single cells or particles in a stream.
The subject of data set [2] is MCF7. Put plainly: Induction of apoptosis in human MCF7 cells assessed as early apoptotic cells at 0.25 uM after 24 hrs by Annexin-V FITC/propidium iodide staining based flow cytometry (reference value: 2.65%). Format: functional.
The subject of data set [3] is MCF7. Kind of data set: Induction of apoptosis in human MCF7 cells assessed as necrotic cells at 0.25 uM after 24 hrs by Annexin-V FITC/propidium iodide staining based flow cytometry (reference value: 0.102%). Format: functional.
Data set [4] relates to Mus musculus. Kind of data set: Toxicity in ICR mouse xenografted with […] cells assessed as changes in body weight at 20 mg/kg/day, iv for 3 weeks measured once in 2 days during compound dosing. Format: organism-based. To be noted: in vivo. In short, it runs like this: (§1)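 Mice received 1 × 10^6 tumor cells subcutaneously in the right flank: MCF-7 in male BALB/c nude mice aged six weeks, H22 in male ICR mice aged five weeks. After 7 d they were randomized (six or eight per group). Dosing was 20 mg/kg iv daily in 10% DMF/2% poloxamer/88% saline for 21 or 28 days; saline control. Body weight was recorded every 2 days.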
A general note: Xenograft models place foreign cells or tissue in a host animal.

Data set [5] concerns Bel-7402. Kind of data set: Cell cycle arrest in human Bel7402 cells assessed as accumulation at S phase at 0.5 uM after 48 hrs by propidium iodide staining based flow cytometry (reference value: 8.78%). Format: functional.
Data set [6] has as its system MCF7. Put plainly: Downregulation of cdc2 protein expression in human MCF7 cells after 48 hrs by Western blot method. Format: functional, cell-based. The method, boiled down:
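MCF-7 cells exposed to 0–1 μM compound for 48 h, then lysed on ice. Lysate (20 μg protein) run on 8–12% SDS-PAGE and transferred to PVDF. Probed overnight at 4 °C with primary antibodies, then fluorescent secondaries. Band densities normalized to β-actin. Mean ± SD of three independent experiments.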
For orientation: In western blotting, separated proteins are transferred to a membrane and probed.

Data set [7] concerns MCF7. Put plainly: Induction of apoptosis in human MCF7 cells assessed as increase in caspase-9 protein expression up to 1 uM after 48 hrs by Western blot method. Format: functional, cell-based. The method, boiled down: (§2)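 MCF-7 cells were treated at 0, 0.125, 0.25, 0.5 or 1 μM for 48 h, washed in ice-cold PBS and lysed on ice for 20 min. Lysates were spun at 13,000 g, 4 °C. 20 μg protein was run on SDS-PAGE and blotted to PVDF, probed overnight at 4 °C with primary antibodies, then with fluorescent secondary antibodies. Band density was expressed relative to β-actin; three independent experiments.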

Data set [8] has as its system MCF7. Put plainly: Induction of apoptosis in human MCF7 cells assessed as increase in cytochrome c protein expression at 0.5 to 1 uM after 48 hrs by Western blot method. Format: functional, cell-based. In short, it runs like this: as §2
Data set [9] relates to MCF7. Put plainly: Cell cycle arrest in human MCF7 cells assessed as accumulation at G1 phase at 0.125 uM after 48 hrs by propidium iodide staining based flow cytometry (reference value: 49.77%). Format: functional. In short, it runs like this:
(§3)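 MCF-7 cells, 5 × 10^4 per well, seeded overnight, then exposed to 0.125–1 μM compound, or DMSO, for 48 h. Ethanol-fixed (70%, −20 °C, 12 h) and stained with PI/RNase at 37 °C for 30 min. Phase distribution determined by flow cytometry.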

Data set [10] has as its system MCF7. Put plainly: Antitumor activity against human MCF7 cells xenografted in Balb/c nude mouse assessed as tumor growth inhibition at 20 mg/kg/day, iv for 4 weeks relative to control. Format: functional. The following applies: 672 h, read-out: TGI. In short, it runs like this: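 Six-week-old male BALB/c nude mice received 1 × 10^6 MCF-7 cells subcutaneously in the right flank. After 7 d of tumor growth, mice were randomized into groups of six. Dosing was 20 mg/kg iv once daily for 28 days in 10% DMF/2% poloxamer/88% saline. Tumor volume (L × W²/2) and body weight were recorded every 2 days. Inhibition = (1 − mean treated/control tumor weight) × 100%.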

Data set [11] has as its system MCF7. Kind of data set: Induction of apoptosis in human MCF7 cells assessed as increase in Bax protein expression at 0.5 to 1 uM after 48 hrs by Western blot method. Format: functional, cell-based. The method, boiled down: as §2
For data set [12], the system named is Bel-7402. Put plainly: Cell cycle arrest in human Bel7402 cells assessed as accumulation at G2/M phase at 0.5 uM after 48 hrs by propidium iodide staining based flow cytometry (reference value: 56.61%). Format: functional.
The test system of data set [13] is MCF7. Kind of data set: Induction of apoptosis in human MCF7 cells assessed as increase in Bad protein expression at 0.5 to 1 uM after 48 hrs by Western blot method. Format: functional, cell-based. The method, boiled down: as §2
Data set [14] deals with Bel-7402. Put plainly: Cell cycle arrest in human Bel7402 cells assessed as accumulation at G2/M phase at 2 uM after 48 hrs by propidium iodide staining based flow cytometry (reference value: 56.61%). Format: functional.
Data set [15] deals with MCF7. Put plainly: Induction of apoptosis in human MCF7 cells after 24 hrs by Annexin-V FITC/propidium iodide staining based flow cytometry. Format: functional, cell-based.
The next data set has as its system BEL-7404 tumor cell line. Put plainly: Antiproliferative activity against human Bel7404 cells after 48 hrs by MTT assay. Format: functional, cell-based. To be noted: BEL-7404, 48 h. In short, it runs like this: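 Colorimetric MTT assay. KB-3-1, NCI-H460 and Bel-7404 cells were seeded at 4000 cells/well; resistant KB/CP4, NCI-H460/MX20 and Bel-7404/CP20 were seeded at 7000 cells/well. Cells were pre-incubated 24 h at 37 °C, 5% CO2, then exposed to a compound concentration series for 48 h with DMSO ≤0.25%. Absorbance read at 570 nm. Quadruplicate wells, three repeats; means ± SD.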

In data set [16] the test system is MCF7. Put plainly: Inhibition of colony formation in human MCF7 cells incubated for 24 hrs measured after 10 days by crystal violet staining based microscopic method. Format: functional, cell-based. The method, boiled down:
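MCF-7 cells were plated at 3 × 10^2 per well and left overnight, then exposed to 0, 75, 150 or 300 nM (DMSO vehicle) for 24 h. Medium was removed and cells grew a further 10 days. Colonies were fixed in methanol for 15 min, stained with 0.1% crystal violet for 15 min and counted; a colony was >50 cells. At least three independent experiments, mean ± SD.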

Data set [17] has as its system MCF7. Kind of data set: Cell cycle arrest in human MCF7 cells assessed as accumulation at G1 phase at 1 uM after 48 hrs by propidium iodide staining based flow cytometry (reference value: 49.77%). Format: functional. In short, it runs like this: as §3
In a further data set the test system is MGC-803. Kind of data set: Antiproliferative activity against human MGC803 cells after 72 hrs by MTT assay. Format: functional, cell-based. To be noted: MGC-803, 72 h. In short, it runs like this: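 MGC-803 and MCF-7 cells grown in DMEM (MCF-7 with 1× NEAA); Bel-7402 and K562 grown in RPMI 1640; all media with 10% FBS. Cells seeded at 3500/well, pre-incubated 24 h, then exposed to compounds in fresh medium (DMSO ≤0.25%) for 72 h at 37 °C. MTT read-out at 570 nm. Quadruplicate wells, repeated three times; means ± SD (n = 3).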

Data set [18] relates to MCF7. Kind of data set: Induction of ROS generation in human MCF7 cells at 1 uM after 36 hrs in presence of ROS scavenger NAC by DCF-DA staining based flow cytometry. Format: functional, cell-based. The method, boiled down: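 MCF-7 cells exposed to 0–1 μM compound for 36 h, with DMSO as control; one arm pre-incubated with 2.5 mM NAC. Cells then loaded with DCF-DA at 37 °C for 15 min, harvested and resuspended in PBS. Fraction of DCF-positive cells measured by flow cytometry at Ex 480/Em 525 nm.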

Data set [19] has as its system Mus musculus. Put plainly: Toxicity in Balb/c nude mouse xenografted with human MCF7 cells assessed as changes in body weight at 20 mg/kg/day, iv for 4 weeks measured once in 2 days during compound dosing. Format: organism-based. To be noted: in vivo. In short, it runs like this: as §1

Activity calls are given as the source filed them. The rule behind the calls is not given here.

In general, IC50 refers to the concentration at which inhibition is half-maximal. Low readings indicate greater potency, high ones weaker potency. Regarding `C=C1C(=O)[C@]23[C@H](OC(=O)/C=C/c4ccccc4)[C@H]1CC[C@H]2[C@]12C=CCC(C)(C)[C@H]1[C@H](O)[C@]3(O)OC2`, the Activity was 22.4% in the data set with MCF7 [1]; 8.29% with MCF7 [2]; 2.39% in the data set with MCF7 [3]; “Non-Toxic” in the data set on Mus musculus [4]; 7.61% in the data set on Bel-7402 [5]; “Dose-dependent effect” with MCF7 [6]. Besides, the Activity in the data set on MCF7 [9] was 49.27%; in the data set on Bel-7402 [12], 57.83%; with Bel-7402 [14], 58.07%; in the data set on MCF7 [15], “Dose-dependent effect”; with MCF7 [17], 35.75%; in the data set on Mus musculus [19] it was “Non-Toxic”. For the same compound, the result in the data set with MCF7 [7], with MCF7 [8], in the data set with MCF7 [11] and with MCF7 [13] was Active. Further, in the data set with MCF7 [10], the inhibition in vivo at 20 mg/kg/day turned out to be 69.8%. Also, the IC50 in the data set on BEL-7404 tumor cell line worked out at 5.94 µM; in the data set with MGC-803 it was 1.03 µM. Besides, the inhibition result in the data set on MCF7 [16] is “Dose-dependent effect”. The result in the data set on MCF7 [18] was inactive.
